What was measured:
Rattus norvegicus [1] = species: Rattus norvegicus; experiment: Compound was tested for antidiuretic activity in rats under ethanol anesthesia; format: functional, Urine
Outline: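 Rats under ethanol anesthesia were given antidiuretic agonist assays against the USP posterior pituitary reference standard. Activity is expressed in units/mg.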

Rattus norvegicus [2] = species: Rattus norvegicus; experiment: Antivasopressor activity in phenoxybenzamine treated rats under urethane anesthesia was determined; Agonistic activity was observed; format: functional

SMILES: N=C(N)NCCC[C@H](NC(=O)[C@@H]1CCCN1C(=O)[C@@H]1CSSC[C@H](N)C(=O)N[C@@H](Cc2ccc(O)cc2)C(=O)N[C@@H](Cc2ccccc2)C(=O)N[C@@H](CCC(N)=O)C(=O)N[C@@H](CC(N)=O)C(=O)N1)C(=O)NCC(N)=O [VASOPRESSIN]
- Antidiuretic activity (Rattus norvegicus [1]): 330 U/mg
- vasopressor activity (Rattus norvegicus [2]): 382 units/mg
